Screens (PubChem BioAssay)
Rows were chosen to be rich in hits. Some 5.1% of all compounds tested hit in one or more screens of this group.
STAT3 blocker: inhibitors of IL-6 induced STAT3 signaling; U3A cells, IL-6 STAT3-luciferase reporter, luminescence; host cell line lacks STAT1; inhibition, % at 5.5 µM; actives 0.89% (n = 190,000);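 active means inhibition above the mean inhibition across all screened compounds plus 3 SD, cut at about 44% in these data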
APP 5'UTR act: APP 5'UTR luciferase reporter activation; actives 1% (n = 190,000); AID 1276; activation, % at 2 µM; SH-SY5Y APP 5'UTR luciferase reporter, luminescence; zero percent = DMSO vehicle wells;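 active means activation above a set limit, based on mean plus 3 SD of controls, cut at about 140% in these data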
STAT1 inh: reduces IFN-gamma driven STAT1 reporter signal; NIH 3T3 STAT1-luciferase reporter, luminescence; inhibition, % at 5.5 µM; actives 0.35% (n = 200,000); AID 920;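 active means inhibition above a set limit, the mean inhibition across all tested compounds plus 3 SD, cut at about 34% in these data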
STAT3 act: increases IL-6 driven STAT3 reporter signal; U3A cells, IL-6 STAT3-luciferase reporter, luminescence; 100% = signal with IL-6 EC80 alone; activation (% of control), % at 5.6 µM; actives 0.91% (n = 190,000); AID 871;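 active means activation above the screen-wide mean of compound activation plus 3 SD, cut at about 130% in these data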
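Material: STAT3-luciferase reporter U3A cells; Probe or stimulus: IL-6 (33 ng/mL); Incubation: compound pre-incubation 1 h before IL-6, then 6 h stimulation at 37 °C; Technique: luminescence from STAT3-driven luciferase reporter; Evaluation: % activation versus median of IL-6-stimulated wells; Controls: IL-6-only high control.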
STAT1 activator: STAT1 signaling activation. actives 2.6% (n = 200,000). activation (% of control), % at 5.5 µM. NIH 3T3 STAT1-luciferase reporter, IFN-gamma, luminescence; 100% = IFN-gamma alone, no compound. AID 932;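 active means activation above the screen-wide mean activation plus 3 SD, cut at about 130% in these data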
NF-kB expr up: compounds increasing NF-kB expression in human neuronal cells; NF-kB reporter expression; active compounds read high; fold change at 12.5 µM; actives 1.6% (n = 190,000); in the data active means fold change above about 3.3
STAT1 activ conf: STAT1 activation, confirmation assay; shares compounds with STAT1 activator; NIH 3T3 STAT1-luciferase reporter, IFN-gamma potentiation, luminescence; 100% = IFN-gamma EC80 alone, no compound; activation (% of control), % at 5.7 µM; actives 97% (n = 1,200);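 active means activation above a set limit carried over from the earlier primary STAT1 screen, cut at about 140% in these data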
NFkB act STAT1ct: counter-screen for STAT1 activators: NF-kappaB activation | shares compounds with STAT1 activator | HEK293T NF-kB luciferase reporter, TNF-alpha stimulated, luminescence; 100% = TNF-alpha with vehicle only | activation (% of control), % at 5.7 µM | actives 43% (n = 1,200) | AID 1306;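 active means activation above the mean of solvent-only control wells plus 3 SD, set per campaign, cut at about 130% in these data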;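 further: TNF-alpha given at a submaximal dose yielding about 80% of full reporter signal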
STAT3 act STAT1c: counter-screen for STAT1 activators: human STAT3 activation. shares compounds with STAT1 activator. U3A cells STAT3-luciferase reporter, IL-6, luminescence; cells lack STAT1; 100 = IL-6 alone, no compound effect. activation (% of control), % at 5.7 µM. actives 46% (n = 1,200). AID 1316;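 active means activation above the solvent-only control well mean plus 3 SD, set per plate batch, cut at about 110% in these data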;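 further: higher means more STAT3 reporter activation so hits are non-selective activators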
Numbers stand for hits.

How did CCCN(CC1CC1)C(=O)CSc1ncnc2sccc12 do in these assays?
STAT3 blocker: inactive; APP 5'UTR act: inactive; STAT1 inh: inactive; STAT3 act: inactive; STAT1 activator: inactive; NF-kB expr up: inactive

How did c1ccc(Cn2c(-c3ccco3)nc3nc4ccccc4nc32)cc1 do in these assays?
STAT3 blocker: inactive; APP 5'UTR act: inactive; STAT1 inh: inactive; STAT3 act: inactive; STAT1 activator: 152; NF-kB expr up: inactive; STAT1 activ conf: 158; NFkB act STAT1ct: inactive; STAT3 act STAT1c: 115

What do the screens show for `CC(=O)Nc1nc2ccc(-c3nc4ccccc4o3)cc2s1`?
STAT3 blocker: inactive; APP 5'UTR act: inactive; STAT1 inh: inactive; STAT3 act: inactive; STAT1 activator: 167; NF-kB expr up: 5.5; STAT1 activ conf: 200; NFkB act STAT1ct: 135; STAT3 act STAT1c: 115

What do the screens show for `CCSc1nc2ccccc2[nH]1`?
STAT3 blocker: inactive; APP 5'UTR act: inactive; STAT1 inh: inactive; STAT3 act: inactive; STAT1 activator: inactive; NF-kB expr up: inactive

Results for O=C(Nc1ccc(SC(F)F)cc1)c1ccccc1F ?
STAT3 blocker: inactive; APP 5'UTR act: inactive; STAT1 inh: inactive; STAT3 act: inactive; STAT1 activator: 161; NF-kB expr up: inactive; STAT1 activ conf: 182; NFkB act STAT1ct: 142; STAT3 act STAT1c: inactive

Results for CNc1oc(/C=C/c2ccccc2)nc1C#N ?
STAT3 blocker: inactive; APP 5'UTR act: inactive; STAT1 inh: inactive; STAT3 act: inactive; STAT1 activator: 154; NF-kB expr up: 5.3; STAT1 activ conf: 167; NFkB act STAT1ct: 136; STAT3 act STAT1c: inactive

Results for CCOC(=O)CSc1nc2cc3c(cc2cc1C#N)OCO3 ?
STAT3 blocker: inactive; APP 5'UTR act: inactive; STAT1 inh: inactive; STAT3 act: inactive; STAT1 activator: 155; NF-kB expr up: 4.1; STAT1 activ conf: 223; NFkB act STAT1ct: 144; STAT3 act STAT1c: 115

What do the screens show for `CC(C)NC(=O)NC(=O)COc1c(F)c(F)cc(F)c1F`?
STAT3 blocker: inactive; APP 5'UTR act: inactive; STAT1 inh: inactive; STAT3 act: inactive; STAT1 activator: inactive; NF-kB expr up: inactive

What do the screens show for `NC(=O)c1ccccc1N/C=C/C(=O)c1ccc(F)cc1`?
STAT3 blocker: inactive; APP 5'UTR act: 136; STAT1 inh: inactive; STAT3 act: inactive; STAT1 activator: 154; NF-kB expr up: 4.2; STAT1 activ conf: 189; NFkB act STAT1ct: inactive; STAT3 act STAT1c: inactive

Results for CCNC(=O)NC(=O)C(C)OC(=O)C1CCN(S(=O)(=O)c2ccccc2C(=O)OC)CC1 (stereo not drawn) ?
STAT3 blocker: inactive; APP 5'UTR act: inactive; STAT1 inh: inactive; STAT3 act: inactive; STAT1 activator: inactive; NF-kB expr up: inactive

Results for O=C(COc1ccccc1)Nc1ccc(-c2nnc(-c3ccco3)o2)cc1 ?
STAT3 blocker: inactive; APP 5'UTR act: inactive; STAT1 inh: inactive; STAT3 act: inactive; STAT1 activator: inactive; NF-kB expr up: inactive

Results for Cc1ccc(-n2c(-c3ccncc3)n[nH]c2=S)c(C)c1 ?
STAT3 blocker: inactive; APP 5'UTR act: inactive; STAT1 inh: inactive; STAT3 act: inactive; STAT1 activator: inactive; NF-kB expr up: inactive

How did O=C(NC(=S)Nc1ccc(S(=O)(=O)NC2CCCCC2)cc1)c1cccs1 do in these assays?
STAT3 blocker: inactive; APP 5'UTR act: inactive; STAT1 inh: inactive; STAT3 act: inactive; STAT1 activator: inactive; NF-kB expr up: inactive

How did O=C(CN1CCN(Cc2ccccc2F)C1=O)NCc1ccco1 do in these assays?
STAT3 blocker: inactive; APP 5'UTR act: inactive; STAT1 inh: inactive; STAT3 act: inactive; STAT1 activator: inactive; NF-kB expr up: inactive

Results for CCCOC(=O)c1ccc(-c2ccc(C=O)o2)cc1 ?
STAT3 blocker: inactive; APP 5'UTR act: inactive; STAT1 inh: inactive; STAT3 act: inactive; STAT1 activator: 162; NF-kB expr up: 4.8; STAT1 activ conf: 217; NFkB act STAT1ct: inactive; STAT3 act STAT1c: inactive

How did CCc1ccc(/C=N/NC(=O)c2cc(-c3ccccc3OC)nc3ccccc23)s1 do in these assays?
STAT3 blocker: inactive; STAT1 inh: inactive; STAT3 act: inactive; STAT1 activator: inactive; NF-kB expr up: inactive

How did Cc1cc(C)c(C2=NOC3C4CCC(C4)C23)c(C)c1 (stereo not drawn) do in these assays?
STAT3 blocker: inactive; APP 5'UTR act: inactive; STAT1 inh: inactive; STAT3 act: inactive; STAT1 activator: inactive; NF-kB expr up: inactive

How did Cc1cc(C(F)(F)F)c(C#N)c(SCC(=O)Nc2nc3ccccc3s2)n1 do in these assays?
STAT3 blocker: inactive; APP 5'UTR act: 180; STAT1 inh: inactive; STAT3 act: inactive; STAT1 activator: 152; NF-kB expr up: inactive; STAT1 activ conf: 261; NFkB act STAT1ct: inactive; STAT3 act STAT1c: 193

What do the screens show for `Nc1nc(N2CCN(C(=O)c3ccco3)CC2)nc2ccc(Br)cc12`?
STAT3 blocker: inactive; APP 5'UTR act: 219; STAT1 inh: inactive; STAT3 act: inactive; STAT1 activator: 180; NF-kB expr up: inactive; STAT1 activ conf: 195; NFkB act STAT1ct: 141; STAT3 act STAT1c: 118

Results for CC(=O)c1sc(Nc2nc3cc4c(cc3s2)OCO4)nc1C ?
STAT3 blocker: inactive; APP 5'UTR act: inactive; STAT1 inh: inactive; STAT3 act: inactive; STAT1 activator: 174; NF-kB expr up: inactive; STAT1 activ conf: 190; NFkB act STAT1ct: 142; STAT3 act STAT1c: inactive

What do the screens show for `O=C(CCc1nc2ccccc2[nH]1)Nc1ccccc1F`?
APP 5'UTR act: inactive; STAT1 inh: inactive; STAT1 activator: inactive; NF-kB expr up: inactive

Results for CN(C)c1ccc(N2CC(C)(C)C2=O)cc1 ?
STAT3 blocker: inactive; APP 5'UTR act: inactive; STAT1 inh: inactive; STAT3 act: inactive; STAT1 activator: inactive; NF-kB expr up: inactive

How did CCc1ccc(C(=O)Nc2ccc(OC)c(S(=O)(=O)N3CCOCC3)c2)cc1 do in these assays?
STAT3 blocker: inactive; APP 5'UTR act: inactive; STAT1 inh: inactive; STAT3 act: inactive; STAT1 activator: inactive; NF-kB expr up: inactive

How did O=C(Nc1ccccc1)c1sc(Cl)nc1-c1ccccc1 do in these assays?
STAT3 blocker: inactive; APP 5'UTR act: inactive; STAT1 inh: inactive; STAT3 act: inactive; STAT1 activator: inactive; NF-kB expr up: inactive
